# Measured values collected from several papers.
# Protocols differ between the studies behind these lines.
# Target: Mitogen-activated protein kinase 6 (MAPK6, Homo sapiens, UniProt Q16659)
SMILES,test,setting,remaining binding
Cc1nc(C2CCN(C(=O)c3ccc(OC(F)(F)F)cc3N)CC2)c2ncc(N3CCN(C)CC3)cc2n1,"cell-free assay, competition with immobilised ligand",1 µM,100%
O=C(c1ccc(Nc2ncc(Cl)c(-c3cc4ccccc4s3)n2)cc1)N1CCC(N2CCCC2)CC1,"binding, competition with immobilised ligand",1 µM,0%
COc1cnc(Nc2cccc(S(N)(=O)=O)c2)nc1N1CCN(c2ccccc2)CC1,"binding, competition with immobilised ligand",1 µM,100%
O=C(Nc1c[nH]nc1C(=O)NC1CCNCC1)c1cc(F)cc(F)c1,"binding, competition with immobilised ligand",1 µM,89%
C[C@@H](c1ccc(-n2cnc3c(N)ncnc32)cc1)N1CCc2nn(C)c(Cc3ccccc3)c2C1=O,"binding, competition with immobilised ligand",0.1 µM,93%
O=C(c1ccc(Nc2ncc(Cl)c(-c3ccc(Cl)s3)n2)cc1)N1CCC(N2CCCC2)CC1,"binding, competition with immobilised ligand",1 µM,0%
c1cnn2ncc(-c3ccnc(N4CCC45COC5)n3)c2c1,binding,1 µM,92%
O=C(NCCCN1CCOCC1)c1ccc(Nc2nccc(-c3cc4ccccc4s3)n2)cc1,"binding, competition with immobilised ligand",1 µM,48%
N[C@@H]1CCN(c2nccc(-c3cnn4ncccc34)n2)C1,binding,1 µM,100%
C=CC(=O)N1CCC(C(=O)NCC(=O)N2CCN(c3nc(-c4cnc(N)nc4C(F)F)nc(N4CCOCC4)n3)CC2)CC1,"binding, competition with immobilised ligand",1 µM,96%
CC(C)CC(=O)N1CCc2nc(-c3ccc(Br)cc3)nc(N(C)Cc3ccccc3)c2C1,"cell-free assay, competition with immobilised ligand",0.1 µM,100%
FC(F)(F)Oc1cccc(-c2cnc3ccc(-c4ccncc4)nn23)c1,"cell-free assay, competition with immobilised ligand",5 µM,91%
C[C@@H](c1cccc(C#N)c1)n1cc(Cl)cc(C(N)=O)c1=N,"cell-free assay, competition with immobilised ligand",1 µM,100%
C[C@@H]1CCN(c2nccc(-c3cnn4ncccc34)n2)C1,binding,1 µM,100%
C[C@@]1(Cc2ccc(C#N)cc2)C(=O)N(c2cc(Cl)cc(Cl)c2)c2ncc(C(=O)NC3(c4nc(C5CCC5)no4)CC3)n21,"cell-free assay, competition with immobilised ligand",1 µM,100%
CN(CCCC(F)(F)F)c1nccc(-c2cnn3ncccc23)n1,binding,1 µM,90%
CCN1CCN(Cc2ccc(C(=O)Nc3ccc(C)c(Oc4ccc5c(c4)CC(=O)N5)c3)cc2C(F)(F)F)CC1,"binding, competition with immobilised ligand",1 µM,100%
CN(c1nccc(-c2cnn3ncccc23)n1)C1CC1,binding,1 µM,87%
CN(C(=O)c1ccccc1)c1cc(N(C)c2ccc3c(c2)CCc2ccc(C(=O)NCCN4CCOCC4)cc2C3=O)ccc1F,"cell-free assay, competition with immobilised ligand",1 µM,100%
COc1cnc(Nc2cccc(S(N)(=O)=O)c2)nc1N1CCN(c2ccccc2)C(=O)C1,"binding, competition with immobilised ligand",1 µM,100%
CCCCN(CCCC)C(=O)CN1C[C@H](c2cc(OC)c3c(c2)OCO3)[C@@H](C(=O)O)[C@@H]1CC(C)(C)CCC,"cell-free assay, competition with immobilised ligand",1 µM,100%
CN(C)c1nccc(-c2cnn3ncccc23)n1,binding,1 µM,100%
